Screens from PubChem BioAssay.
HTR5A inv ctr: inverse agonist of human HTR5A in OPRM1-OPRD1 counter-screen; HTR5A cell line, luminescence, inverse agonism; inhibition, % at 9.3 µM; 0.083% of 340,000 active; AID 504634; in the data active = inhibition mostly above about 23%, no sharp cut-off; inactive = mostly below about 18%;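 note: 0% = cells with DMSO and 100% = no-cell wells with DMSO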
OPRM1-OPRD1 ag: OPRM1-OPRD1 heterodimerization agonism | P35372+P41143 | cells, luminescence | activation, % at 9.3 µM | 0.3% of 340,000 active; in the data active = activation above about 18%;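 note: 0% = vehicle-treated cells and 100% = reference agonist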
Target sequence (P35372 whole entry, looked up): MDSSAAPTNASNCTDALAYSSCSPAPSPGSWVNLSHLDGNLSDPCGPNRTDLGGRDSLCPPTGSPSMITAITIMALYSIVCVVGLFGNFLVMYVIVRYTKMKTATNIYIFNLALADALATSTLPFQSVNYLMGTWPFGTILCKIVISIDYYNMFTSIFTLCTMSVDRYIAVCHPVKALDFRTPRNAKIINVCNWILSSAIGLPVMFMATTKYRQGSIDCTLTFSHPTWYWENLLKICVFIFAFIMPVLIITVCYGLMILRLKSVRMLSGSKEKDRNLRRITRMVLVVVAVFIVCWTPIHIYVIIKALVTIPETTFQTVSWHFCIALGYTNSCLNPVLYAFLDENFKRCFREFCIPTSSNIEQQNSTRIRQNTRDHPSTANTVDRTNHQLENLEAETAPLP
Target sequence (P41143 whole entry, looked up): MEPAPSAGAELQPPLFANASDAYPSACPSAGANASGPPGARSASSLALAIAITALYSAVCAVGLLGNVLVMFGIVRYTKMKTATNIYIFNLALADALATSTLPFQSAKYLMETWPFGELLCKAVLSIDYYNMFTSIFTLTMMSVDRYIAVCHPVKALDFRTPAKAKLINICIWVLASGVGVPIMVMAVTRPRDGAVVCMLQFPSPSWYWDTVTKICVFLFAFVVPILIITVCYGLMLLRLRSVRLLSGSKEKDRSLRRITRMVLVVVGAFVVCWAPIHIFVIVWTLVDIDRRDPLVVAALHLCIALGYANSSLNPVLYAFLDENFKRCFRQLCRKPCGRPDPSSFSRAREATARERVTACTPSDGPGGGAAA
OPRM1-OPRD1 inv: inverse agonist of human OPRM1-OPRD1 heterodimerization. inhibition, % at 9.3 µM. P35372+P41143. cell-based MOR-DOR heterodimer luminescence, inverse agonism. 0.21% of 340,000 active; in the data active = inhibition above about 22%, passing the limit was not always enough;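 note: 0% = cells with DMSO and 100% = wells without cells with DMSO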
MC4R antag cAMP: antagonists of human melanocortin 4 receptor (MC4R); 0.48% of 360,000 active; P32245; AID 540295; inhibition, % at 6.5 µM; MC4R-expressing cells, MTII-stimulated cAMP, LANCE TR-FRET;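 active = inhibition above its plate's cutoff, the mean of tested wells on that plate plus 3 SD, cut at about 29% in these data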;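 note: 0% = Melanotan II alone and 100% = Melanotan II plus saturating MCL0020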
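Assay system: U2OS-MC4R stable cell line; Also added: Melanotan II; Technique: Eu-cAMP/anti-cAMP TR-FRET, emission 671 nm; Times: 30-min compound, 1-h challenge, 1-h detection, room temperature.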
HTR5A ag: HTR5A agonism, opioid heterodimer counter-screen; HTR5A agonist assay, luminescence, cell-based; activation, % at 9.3 µM; 0.61% of 340,000 active; in the data active = activation mostly above about 9.5%, no sharp cut-off; inactive = mostly below about 7.6%;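 note: 0% = cells with vehicle only and 100% = reference agonist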
MC4R barr agon: human MC4R agonism via beta-arrestin; P32245; AID 540308; activation, % at 8.9 µM; U2OS MC4R beta-arrestin complementation, luminescence; percent of melanotan II response, DMSO zero; 0.98% of 360,000 active;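 active = activation above a per-plate cutoff, the mean activation of sample wells on that plate plus 3 SD, cut at about 8% in these data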
MC4R barr ag: human MC4R beta-arrestin agonism confirmation; shares compounds with MC4R barr agon; U2OS MC4R beta-arrestin recruitment, luminescence; scaled DMSO 0%, Melanotan II 100%; activation, % at 8.9 µM; 31% of 2,400 active; AID 602192;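 active = mean activation across replicates above the hit cutoff set in the earlier primary screen, cut at about 8% in these data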
MOR DOR agonist: activates mu-delta opioid heterodimer, MC4R agonist counter-screen | shares compounds with MC4R barr agon | U2OS PathHunter beta-arrestin, beta-gal luminescence; percent of deltorphin B response, DMSO zero | activation, % at 9.2 µM | 5.8% of 2,400 active | AID 602194;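 active = mean activation across replicates exceeds the hit threshold derived in the earlier primary screen, cut at about 18% in these data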;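 note: 100% = deltorphin B at 0.9 µM final and 0% = DMSO alone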
* hit, by the source's call; / = no result shown. A selection: hits, their analogues and other compounds. The true share with any hit is near 2.4%.

SMILES | HTR5A inv ctr | OPRM1-OPRD1 ag | OPRM1-OPRD1 inv | MC4R antag cAMP | HTR5A ag | MC4R barr agon | MC4R barr ag | MOR DOR agonist
O=C(COC(=O)c1ccc2ccccc2n1)Nc1ncc(C(F)(F)F)cc1Cl | 10 | 3 | -13 | 16 | 4 | -1 | / | /
CCN(CC)C(=O)C(=O)Nc1ccc(OCc2ccccc2)cc1 | -7 | -1 | 6 | 0 | 3 | -2 | / | /
Cc1nn(-c2ccccc2)c2c1c(C)c(CCC(=O)N1CCOCC1)c(=O)n2C | -12 | -1 | 5 | 12 | -2 | -2 | / | /
O=Cc1cc2ccccc2nc1SCCCF | -12 | 1 | -9 | -15 | 4 | -2 | / | /
CCC(C(=O)NCC1CCCO1)N(C(=O)c1snc(C(N)=O)c1N)c1ccc(Cl)cc1 (stereo unspecified) | 14 | -1 | 5 | 7 | -1 | -2 | / | /
CC(=C/c1ccco1)/C=N/NC(=O)CSc1nnc(SCc2ccc(C)cc2)s1 | -8 | 3 | -13 | 8 | 5 | 20* | 3 | 5
OCCN1CCN(c2ncnc3c2ncn3[C@H]2CN(Cc3cccs3)C[C@@H](CO)O2)CC1 | / | / | / | 4 | / | 0 | / | /
Cn1c(=O)c2cc(NC(=O)CCc3cccc(Cl)c3)ccc2n1Cc1cccc(C(F)(F)F)c1 | / | / | / | -5 | / | 14* | -2 | 4
COc1ccc(-c2sc3ccccc3c2-c2ccc(OCCN(C)C)cc2)cc1 | -52 | 12 | -66 | 28 | 14* | 21* | 45* | 15
COc1ccc(-c2nn(C)c(=O)c3ccccc23)cc1NC(=O)COc1ccc(C)cc1 | -2 | 1 | -7 | -2 | 1 | 21* | 6 | 4
CCN1/C(=C/c2ccc3cc(C)ccc3[n+]2CC)Sc2ccccc21 | -1 | 1 | -4 | -34 | 6 | 0 | / | /
COc1ccccc1C(=O)Nc1ccc2oc(-c3ccc(F)cc3)nc2c1 | 5 | 0 | -1 | 4 | 5 | 18* | 6 | 2
CN(C)c1ccc(NC(=O)Cn2ncn3c(cc4ccccc43)c2=O)cc1 | -21 | -1 | 6 | 5 | 8 | 0 | / | /
COc1ccc(NC(=O)c2sc(NC(=O)COc3ccccc3)nc2C)cc1 | -37 | -1 | 8 | 0 | 0 | -3 | / | /
Cc1cc2oc3ccc(NCCCn4ccnc4)cc3c(=O)c2cc1C | 0 | 16 | -90 | -6 | 0 | 11* | 1 | 12
CC1=CC(C)(C)N=C(NC#N)N1 | 2 | -2 | 8 | 1 | -1 | -1 | / | /
O=C1c2cccc3cccc(c23)C(=O)N1CC1CCN(CC(O)COc2ccc3ccccc3c2)CC1 (stereo unspecified) | -25 | 13 | -67 | -3 | 9 | 55* | 22* | 16
CN(C)CCNC(=O)c1cccc(-c2cnc3c(NC=O)cc(/C=C/c4ccccc4)cn23)c1 | / | / | / | -5 | / | 17* | 7 | 3
COC(=O)c1ccc(C(=O)Nc2nc3cc(N)c(C)cc3s2)cc1 | 9 | -1 | 5 | -1 | -3 | 11* | 0 | 2
O=C(C[C@@H]1C/C=C/CCCC(=O)O[C@H](c2ccccc2)CNC1=O)N[C@H](CO)Cc1ccccc1 | -20 | 0 | 2 | 6 | -3 | 0 | / | /
COc1ccccc1NC(=S)NC(=O)c1ccc(Cn2cc(Br)cn2)cc1 | -4 | 11 | -77 | -24 | 13* | 24* | 12* | 12
COc1ccc(-c2cnc3c(NC=O)cc(-c4ccccc4)cn23)cc1OC | / | / | / | -35 | / | 27* | 8 | 5
CCn1cc([N+](=O)[O-])c(C(=O)N2N=C(c3ccc4ccccc4c3)CC2c2cc(Br)ccc2O)n1 (stereo unspecified) | -29 | 1 | -4 | 5 | 8 | 16* | 9.0* | 6
O=C(NCCCn1ccnc1)c1ccc(COc2ccccc2)o1 | -12 | -3 | 15 | 14 | 5 | -1 | / | /
O=C1CSC(=Nc2ccc(O)cc2)N1c1ccc(O)cc1 | 10 | -3 | 13 | 0 | -4 | -1 | / | /
SMILES | HTR5A inv ctr | OPRM1-OPRD1 ag | OPRM1-OPRD1 inv | MC4R antag cAMP | HTR5A ag | MC4R barr agon | MC4R barr ag | MOR DOR agonist
COc1ccc(OC)c(CN2CCN(C(=O)c3cccc(S(=O)(=O)N(C)c4ccccc4)c3)CC2)c1 | / | / | / | 6 | / | 2 | / | /
COc1ccc2nc(Cl)c(/C=N/Nc3ccccn3)cc2c1 | -1 | -2 | 10 | 2 | 0 | 39* | 1 | 5
COc1cc(-c2nnc3sc(-c4cccs4)nn23)cc(OC)c1OC | -20 | -1 | 4 | -29 | 5 | 15* | -1 | 6
CCCCCCc1cc2cc(S(=O)(=O)c3ccc(Cl)cc3)c(=O)oc2cc1O | -8 | 3 | -15 | 2 | 3 | 4 | / | /
CC(=O)c1ccc(NC(=O)COC(=O)CCC2CCCC2)cc1 | -1 | 1 | -7 | -1 | 0 | 3 | / | /
CCOC(=O)C1CCCN(C(=O)c2cc(C#N)cs2)CC1 (stereo unspecified) | / | / | / | -1 | / | 1 | / | /
Cc1cccc(NC(=O)CNC(=O)c2sc3ccccc3c2Cl)n1 | -10 | 13 | -81 | 4 | 3 | 11* | -1 | 13
CN(CCC1CCOCC1)C(=O)c1cc(COc2c(F)cccc2F)on1 | -12 | -3 | 17 | 10 | 4 | 1 | / | /
O=C(C[C@H]1C(=O)N(c2ccccc2)C[C@@H]1Cc1ccccc1)Nc1ccc(Br)cc1 | / | / | / | 10 | / | 14* | 1 | 4
CCOC(=O)c1ccccc1NC(=O)CSc1nc2[nH]ncc2c(=O)[nH]1 | -25 | 0 | -1 | 2 | 9 | -4 | / | /
Nc1ccc(-n2c(N)c(C(=O)NCc3ccc4c(c3)OCO4)c3nc4ccccc4nc32)cc1 | -7 | 5 | -26 | 6 | 7 | 13* | 1 | 4
Cc1ccc(OCC(=O)Nc2sc3c(c2C#N)CCC3)cc1 | -10 | 3 | -16 | 3 | 0 | 11* | 1 | 3
COc1ccc(NC(=O)c2cc3c(=O)n(C)c4ccccc4c3n2C)cc1OC | -27 | -2 | 9 | 2 | -4 | -1 | / | /
CCCCOc1ccc(C(C)NC(=O)CCS(=O)(=O)Cc2ccc(Cl)cc2)cc1 (stereo unspecified) | 5 | 0 | -1 | 17 | -2 | 2 | / | /
Cc1cccc(NC2=NC(=S)N(c3cccc(C(=O)O)c3)C23CCCCC3)c1 | 17 | 0 | 2 | 15 | 2 | -4 | / | /
CC(=O)N1c2ccc(S(=O)(=O)N3CCC(C(=O)N4CCN(c5ccccc5F)CC4)CC3)cc2CC1C (stereo unspecified) | 14 | -2 | 10 | 1 | 0 | -1 | / | /
COc1ccc(-c2cnc3c(NC=O)cc(-c4ccc(F)cc4)cn23)cc1OC | / | / | / | -25 | / | 8 | / | /
CCn1cc(C(=O)NCc2cccc(C(F)(F)F)c2)c(=O)c2ccc(C)nc21 | -2 | 4 | -22 | 3 | 1 | 14* | 2 | 4
